Test [1] concerns Plasmodium falciparum. The experiment in a line: Antiplasmodial activity against chloroquine-susceptible Plasmodium falciparum FCR3. It is filed as functional, organism-based. The essentials:
(§1)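 Synchronous cultures in RPMI 1640 with 10% human serum, 25 mM HEPES (pH 7.2), hypoxanthine and 2% hematocrit type O+ RBCs, under 5% CO2/5% O2/90% N2 at 37 °C. DMSO stocks were serially diluted 2-fold and added to infected RBCs at 0.5% parasitemia, then incubated 52 h. Ring forms on Giemsa smears were counted against controls. Single assay per concentration; IC50 by probit.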

Test [2] deals with Plasmodium falciparum. As to the kind of experiment: Antiplasmodial activity against chloroquine-resistant Plasmodium falciparum K1. The class given is functional, organism-based. The essentials: as §1
For test [3], the system named is Plasmodium berghei. The experiment in a line: Antimalarial activity in […] NK65 infected ICR mice (Mus musculus) as reduced parasitemia at 500 mg/kg/day peroral dose after 4 days. The class given is functional. Particulars: route oral. The arrangement: scale not given: the % may be the effect or the level left. The essentials: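 Male ICR mice, 7 weeks old, were infected ip with 10^5 P. berghei NK65-parasitized erythrocytes from donor mice, five per group. Dosing began 2–4 h p.i., given orally by metal catheter once daily for 4 days. Compound was in DMSO diluted with distilled water (final DMSO <0.2%); controls got water. On day 4, tail-vein Giemsa smears gave parasitemia; suppression was calculated versus control.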

For test [4], the system named is Plasmodium berghei. As to the kind of experiment: Antimalarial activity in Plasmodium berghei NK65 infected ICR mice (Mus musculus) as reduced parasitemia at 100 mg/kg/day peroral dose for 4 days. The class given is functional. The arrangement: scale not given: the % may be the effect or the level left. The essentials: (§2)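 Peters 4-day suppressive test in 7-week-old outbred SPF male ICR mice, five per group. Mice infected i.p. with 10^5 P. berghei NK65-parasitized erythrocytes taken from donor mice. Compound dissolved in DMSO and diluted with distilled water (final DMSO below 0.2%). Given orally by metal catheter once daily for 4 days, first dose 2–4 h p.i.; controls received distilled water. Day-4 Giemsa tail-blood smears scored microscopically; suppression calculated against controls.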

The subject of test [5] is Plasmodium berghei. The experiment in a line: Antimalarial activity in Plasmodium berghei NK65 infected ICR mice (Mus musculus) as reduced parasitemia at 250 mg/kg/day peroral dose for 4 days. It is filed as functional. The arrangement: scale not given: the % may be the effect or the level left. Particulars: route oral. The essentials: as §2

Activity calls are given as the source filed them. The rule behind the calls is not given here.

Broadly, the IC50 is the concentration needed to halve the response being measured. In the case of `CC(=O)OC[C@](C)(O)[C@@H](CC/C(C)=C/CC/C(C)=C/CC/C=C(\C)CC/C=C(\C)CC[C@@H](O)C(C)(C)O)OC(C)=O`, the IC50 in the test with Plasmodium falciparum [1] was determined as 113 µM; in the test with Plasmodium falciparum [2], 97 µM.
With `C/C(=C\CC/C=C(\C)CC/C=C(\C)CC[C@@H](O)C(C)(C)O)CC/C=C(\C)CC[C@@H](O)C(C)(C)O`, the IC50 turned out to be 55 µM in the test on Plasmodium falciparum [1] and 59 µM with Plasmodium falciparum [2]. The figures for the Activity with Plasmodium berghei [3], in the test with Plasmodium berghei [4] (route oral) and in the test with Plasmodium berghei [5] were 20.5%, 26.5% and 26.5%, respectively.
As to `CC(=O)OC[C@](C)(O)[C@H](O)CC/C(C)=C/CC/C(C)=C/CC/C=C(\C)CC/C=C(\C)CC[C@@H](O)C(C)(C)O` [EKEBERIN D5], the results for the IC50 in the test on Plasmodium falciparum [1] and in the test on Plasmodium falciparum [2] were 55 µM and 137 µM, respectively.
In the case of `C/C(=C\CC/C=C(\C)CC[C@@H](O)[C@]1(C)CC[C@H](C(C)(C)O)O1)CC[C@@H](O)[C@]1(C)CC[C@H](C(C)(C)O)O1` [EKEBERIN D4], the IC50 with Plasmodium falciparum [1] is 40 µM.
Same read-out and setting: with `CC1(C)C(=O)C=C[C@]2(C)[C@H]3CC[C@@]4(C)[C@H](c5ccco5)OC(=O)[C@H]5O[C@]54[C@]3(C)C(=O)C[C@@H]12` the figure was 6 µM.
Consider `C/C(=C\CC/C=C(\C)CC/C=C(\C)CC[C@@H](O)[C@@](C)(O)CO)CC/C=C(\C)CC[C@@H](O)C(C)(C)O`, for which the IC50 in the test with Plasmodium falciparum [1] was 18 µM; in the test on Plasmodium falciparum [2], 7 µM. Besides, the Activity with Plasmodium berghei [3] turned out to be 52.9%; in the test on Plasmodium berghei [5], 41.2%. In the test with Plasmodium berghei [4], the result was inactive.

For the origin of these results see ChEMBL document CHEMBL1144785, “Antiplasmodial triterpenoids from Ekebergia capensis” (J Nat Prod, 2008).
